Key:
[1] = tested on: HUVEC; assay: Tested for inhibition of the human umbilical vein endothelial cell (HUVEC) proliferation
[2] = tested on: HUVEC; assay: Percent remained in HUVEC lysate after 0.5 hr in presence of epoxide hydrolase (EH) (Control = 103) (Compound used as substrate); Expressed as % remaining; type: functional, Homo sapiens
How it was run: (§1)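 Each compound at 2 mM incubated at 37 °C with epoxide hydrolase (1 mg/mL protein, final), alongside a no-enzyme control. Substrate remaining and hydrolysate formed were quantified at 3 min, 0.5 h and 2 h as % values. Estimated measurement error is 10–15%.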

[3] = tested on: HUVEC; assay: Percent remained in HUVEC lysate after 3 min in presence of epoxide hydrolase (EH) (Compound used as hydrolysate); Expressed as % remaining; type: functional, Homo sapiens; how it was run: as §1
[4] = tested on: HUVEC; assay: Percent remained in HUVEC lysate after 0.5 hr in presence of epoxide hydrolase (EH) along with inhibitor (Compound used as hydrolysate); Expressed as % remaining; type: functional, Homo sapiens
How it was run: (§2)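 Epoxide hydrolase (1 mg/mL protein, final) was co-incubated at 37 °C with the compound (2 mM) plus cyclohexene oxide (50 mM) as EH inhibitor. Substrate remaining and hydrolysate were quantified at 3 min, 0.5 h and 2 h as % values, with an estimated error of 10–15%.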

[5] = tested on: HUVEC; assay: Percent remained in HUVEC lysate after 2 hr in presence of epoxide hydrolase (EH) along with inhibitor (Compound used as hydrolysate); Expressed as % remaining; type: functional, Homo sapiens; how it was run: as §2
[6] = tested on: HUVEC; assay: Percent stability determined after 20 hr in HUVEC lysate; expressed as % remaining; type: functional, Homo sapiens
How it was run: (§3)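 Compound (1 mM) was incubated in HUVEC lysate at 37 °C and sampled at 0, 4 and 20 h. Results are expressed as % of compound remaining, with an estimated measurement error of 10–15%.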

[7] = tested on: HUVEC; assay: Percent remained in HUVEC lysate after 3 min in presence of epoxide hydrolase (EH) (Control = 100) (Compound used as substrate); Expressed as % remaining; type: functional, Homo sapiens; how it was run: as §1
[8] = tested on: HUVEC; assay: Percent remained in HUVEC lysate after 3 min in presence of epoxide hydrolase (EH) along with inhibitor (Control = 100) (Compound used as substrate); Expressed as % remaining; type: functional, Homo sapiens; how it was run: as §2
[9] = tested on: HUVEC; assay: Percent stability after 20 hr in HUVEC culture medium; expressed as % remaining; type: functional, Homo sapiens
[10] = tested on: HUVEC; assay: Percent stability determined after 0 hr in HUVEC lysate; expressed as % remaining; type: functional, Homo sapiens; how it was run: as §3
[11] = tested on: HUVEC; assay: Percent stability after 4 hr in HUVEC culture medium; expressed as % remaining; type: functional, Homo sapiens
[12] = tested on: HUVEC; assay: Percent remained in HUVEC lysate after 0.5 hr in presence of epoxide hydrolase (EH) along with inhibitor (Control = 103) (Compound used as substrate); Expressed as % remaining; type: functional, Homo sapiens; how it was run: as §2
[13] = tested on: HUVEC; assay: Percent remained in HUVEC lysate after 2 hr in presence of epoxide hydrolase (EH) (Compound used as hydrolysate); Expressed as % remaining; type: functional, Homo sapiens; how it was run: as §1
[14] = tested on: HUVEC; assay: Percent remained in HUVEC lysate after 2 hr in presence of epoxide hydrolase (EH) (Control = 100) (Compound used as substrate); Expressed as % remaining; type: functional, Homo sapiens; how it was run: as §1
[15] = tested on: HUVEC; assay: Percent remained in HUVEC lysate after 0.5 hr in presence of epoxide hydrolase (EH) (Compound used as hydrolysate); Expressed as % remaining; type: functional, Homo sapiens; how it was run: as §1
[16] = tested on: HUVEC; assay: Percent stability after 0 hr in HUVEC culture medium; expressed as % remaining; type: functional, Homo sapiens
[17] = tested on: HUVEC; assay: Percent remained in HUVEC lysate after 2 hr in presence of epoxide hydrolase (EH) along with inhibitor (Control = 103) (Compound used as substrate); Expressed as % remaining; type: functional, Homo sapiens; how it was run: as §2
[18] = tested on: HUVEC; assay: Percent stability after 4 hr in HUVEC lysate; Expressed as % remaining; type: functional, Homo sapiens; how it was run: as §3
[19] = tested on: HUVEC; assay: Percent remained in HUVEC lysate after 2 hr in presence of epoxide hydrolase (EH) along with inhibitor (Control = 106) used as substrate; Expressed as % remaining; type: functional, Homo sapiens; how it was run: as §2
[20] = tested on: HUVEC; assay: Percent remained in HUVEC lysate after 3 min in presence of epoxide hydrolase (EH) used as hydrolysate; Expressed as % remaining; type: functional, Homo sapiens; how it was run: as §1
[21] = tested on: HUVEC; assay: Percent remained in HUVEC lysate after 0.5 hr in presence of epoxide hydrolase (EH) along with inhibitor (Control = 92) (Compound used as substrate); Expressed as % remaining; type: functional, Homo sapiens; how it was run: as §2
[22] = tested on: HUVEC; assay: Percent remained in HUVEC lysate after 2 hr in presence of epoxide hydrolase (EH) along with inhibitor (Control = 90) (Compound used as substrate); Expressed as % remaining; type: functional, Homo sapiens; how it was run: as §2
[23] = tested on: HUVEC; assay: Percent stability determined after 20 hr in HUVEC lysate; Expressed as % remaining; type: functional, Homo sapiens; how it was run: as §3
[24] = tested on: HUVEC; assay: Percent stability determined after 0 hr in HUVEC lysate; Expressed as % remaining; type: functional, Homo sapiens; how it was run: as §3
[25] = tested on: HUVEC; assay: Percent stability determined after 4 hr in HUVEC lysate; Expressed as % remaining; type: functional, Homo sapiens; how it was run: as §3
[26] = tested on: HUVEC; assay: Percent stability determined after 20 hr in HUVEC culture medium; Expressed as % remaining; type: functional, Homo sapiens
[27] = tested on: HUVEC; assay: Percent stability determined after 0 hr in HUVEC culture medium; Expressed as % remaining; type: functional, Homo sapiens
[28] = tested on: HUVEC; assay: Percent stability determined after 4 hr in HUVEC culture medium; Expressed as % remaining; type: functional, Homo sapiens
[29] = target: Methionine aminopeptidase 2 (Homo sapiens, UniProt P50579); assay: Inhibitory activity against Methionine aminopeptidase 2
Chain of Methionine aminopeptidase 2 (P50579 whole entry): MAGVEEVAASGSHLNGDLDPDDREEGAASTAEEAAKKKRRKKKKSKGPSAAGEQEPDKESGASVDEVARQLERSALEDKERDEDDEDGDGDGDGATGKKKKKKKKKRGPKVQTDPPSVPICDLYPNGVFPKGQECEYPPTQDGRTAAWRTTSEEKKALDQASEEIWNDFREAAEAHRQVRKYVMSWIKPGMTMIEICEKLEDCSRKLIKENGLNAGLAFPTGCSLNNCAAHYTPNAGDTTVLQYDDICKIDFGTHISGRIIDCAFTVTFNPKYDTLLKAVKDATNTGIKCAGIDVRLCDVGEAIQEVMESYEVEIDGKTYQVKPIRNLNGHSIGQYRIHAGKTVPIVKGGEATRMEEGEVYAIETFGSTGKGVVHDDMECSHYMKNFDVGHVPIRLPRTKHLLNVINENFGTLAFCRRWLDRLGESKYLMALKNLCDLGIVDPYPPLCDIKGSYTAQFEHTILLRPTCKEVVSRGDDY

## CO[C@@H]1[C@H](OC(C)=O)CC[C@]2(CO2)[C@H]1[C@@]1(C)O[C@@H]1CC=C(C)C
[1]
  EC50: 3 nM

## CO[C@@H]1[C@H](OC(N)=O)CC[C@]2(CO2)[C@H]1/C(C)=N/OCc1ccccc1
[2]
  Activity: 2%
[3]
  Activity: 93%
[4]
  Activity: 15%
[5]
  Activity: 60%
[6]
  Activity: 3%
[7]
  Activity: 10%
[8]
  Activity: 106%
[9]
  Activity: 69%
[10]
  Activity: 100%
[11]
  Activity: 90%
[12]
  Activity: 95%
[13]
  Activity: 100%
[14]
  Activity: 1%
[15]
  Activity: 95%
[1]
  EC50: 88 nM
[16]
  Activity: 100%
[17]
  Activity: 60%
[18]
  Activity: 20%

## CO[C@@H]1[C@H](OC(C)=O)CC[C@]2(CO2)[C@H]1/C(C)=N/OCc1ccccc1
[1]
  EC50: 450 nM

## CO[C@@H]1[C@H](OC(N)=O)CC[C@]2(CO2)[C@H]1[C@@]1(C)O[C@@H]1CC=C(C)C
[19]
  Activity: 107%
[3]
  Activity: 22%
[7]
  Activity: 84%
[8]
  Activity: 98%
[12]
  Activity: 109%
[13]
  Activity: 100%
[15]
  Activity: 103%
[1]
  EC50: 0.65 nM

## CO[C@@H]1[C@H](OC(N)=O)CC[C@]2(CO2)[C@H]1/C(C)=C/CC=C(C)C
[20]
  Activity: 77%
[4]
  Activity: 21%
[5]
  Activity: 87%
[6]
  Activity: 1%
[7]
  Activity: 18%
[21]
  Activity: 75%
[8]
  Activity: 108%
[9]
  Activity: 68%
[10]
  Activity: 100%
[11]
  Activity: 76%
[13]
  Activity: 100%
[22]
  Activity: 5%
[15]
  Activity: 79%
[1]
  EC50: 490 nM
[16]
  Activity: 100%
[18]
  Activity: 36%

## CCN1CCN(C(=O)O[C@@H]2CC[C@]3(CO3)[C@@H]([C@@]3(C)O[C@@H]3CC=C(C)C)[C@@H]2OC)CC1
[23]
  Activity: 76%
[24]
  Activity: 100%
[25]
  Activity: 91%
[26]
  Activity: 75%
[27]
  Activity: 100%
[28]
  Activity: 95%

## CO[C@@H]1[C@H](OC(=O)/C=C/C=C/C=C/C=C/C(=O)O)CC[C@]2(CO2)[C@H]1[C@@]1(C)O[C@@H]1CC=C(C)C [FUMAGILLIN]
[29]
  IC50: 0.63 nM
[1]
  EC50: 0.82 nM

From ChEMBL document CHEMBL1146717, “Investigation of novel fumagillin analogues as angiogenesis inhibitors” (Bioorg Med Chem Lett, 2004)
